From ChEMBL document CHEMBL1154899, “Synthesis and biological evaluation of caffeic acid 3,4-dihydroxyphenethyl ester” (J Nat Prod, 2010)
≈ marks a conversion by molar mass, not a printed value.

Experiments:
Assay type in all cases: functional
OVCAR-8 = assay: Antiproliferative activity against human OVCAR8 cells assessed as cell growth at 0.5 uM by SRB assay; conditions: read-out: Activity
A498 [1] = assay: Antiproliferative activity against human A498 cells assessed as cell growth at 5 uM by SRB assay; conditions: read-out: Activity
ACHN = assay: Antiproliferative activity against human ACHN cells assessed as cell growth at 0.5 uM by SRB assay; conditions: read-out: Activity
RXF 393 = assay: Antiproliferative activity against human RXF393 cells assessed as cell growth at 50 uM by SRB assay; conditions: read-out: Activity
SK-MEL-5 = assay: Antiproliferative activity against human SK-MEL-5 cells assessed as cell growth at 5 uM by SRB assay; conditions: read-out: Activity
NCI-H460 = assay: Antiproliferative activity against human NCI-H460 cells by SRB assay
Malme-3M = assay: Antiproliferative activity against human MALME-3M cells assessed as cell growth at 5 uM by SRB assay; conditions: read-out: Activity
OVCAR-3 = assay: Antiproliferative activity against human OVCAR-3 cells assessed as cell growth at 0.5 uM by SRB assay; conditions: read-out: Activity
K562 = assay: Antiproliferative activity against human K562 cells assessed as cell growth at 5 uM by SRB assay; conditions: read-out: Activity
MOLT-4 = assay: Antiproliferative activity against human MOLT4 cells assessed as cell growth at 5 mM by SRB assay; conditions: read-out: Activity
UO-31 = assay: Antiproliferative activity against human UO31 cells assessed as cell growth at 0.5 uM by SRB assay; conditions: read-out: Activity
HT-29 = assay: Antiproliferative activity against human HT-29 cells assessed as cell growth at 50 uM by SRB assay; conditions: read-out: Activity
MCF7 = assay: Antiproliferative activity against human MCF7 cells by SRB assay
SNB-75 = assay: Antiproliferative activity against human SNB75 cells assessed as cell growth at 0.5 uM by SRB assay; conditions: read-out: Activity
NCI-H522 [2] = assay: Antiproliferative activity against human NCI-H522 cells assessed as cell growth at 0.5 uM by SRB assay; conditions: read-out: Activity
U-251 = assay: Antiproliferative activity against human U251 cells by SRB assay
MDA-MB-435 = assay: Antiproliferative activity against human MDA-MB-435 cells assessed as cell growth at 50 uM by SRB assay; conditions: read-out: Activity
SK-OV-3 = assay: Antiproliferative activity against human SKOV3 cells by SRB assay
[3] = Antiproliferative activity against human Hs 578T cells assessed as cell growth at […] by SRB assay; conditions: read-out: Activity
NCI/ADR-RES = assay: Antiproliferative activity against human NCI/ADR-RES cells assessed as cell growth at 0.5 uM by SRB assay; conditions: read-out: Activity
HCT-15 = assay: Antiproliferative activity against human HCT15 cells assessed as cell growth at 0.5 uM by SRB assay; conditions: read-out: Activity
TK-10 [4] = assay: Antiproliferative activity against human TK10 cells assessed as cell growth at 0.5 uM by SRB assay; conditions: read-out: Activity
SK-MEL-28 [5] = assay: Antiproliferative activity against human SK-MEL-28 cells by SRB assay
SK-MEL-28 [6] = assay: Antiproliferative activity against human SK-MEL-28 cells assessed as cell growth at 5 uM by SRB assay; conditions: read-out: Activity
T47D = assay: Antiproliferative activity against human T47D cells assessed as cell growth at 500 uM by SRB assay; conditions: read-out: Activity
OVCAR-4 = assay: Antiproliferative activity against human OVCAR4 cells assessed as cell growth at 500 uM by SRB assay; conditions: read-out: Activity
UACC-257 = assay: Antiproliferative activity against human UACC257 cells assessed as cell growth at 500 uM by SRB assay; conditions: read-out: Activity
TK-10 [7] = assay: Antiproliferative activity against human TK10 cells assessed as cell growth at 5 mM by SRB assay; conditions: read-out: Activity
[8] = tested on: Radical scavenging activity; assay: Antioxidant activity assessed as DPPH radical scavenging activity after 20 mins
Outline: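 Test solution at several concentrations (100 µL) mixed with 900 µL of 0.04 mg/mL DPPH in methanol, held 20 min at room temperature, absorbance read at 517 nm. Inhibition % = [(Ac − As)/Ac] × 100, with a blank holding 100 µL methanol in place of sample. Inhibition plotted against concentration; EC50 (mean ± SD) from linear regression of three determinations.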

SN12C = assay: Antiproliferative activity against human SN12C cells assessed as cell growth at 5 uM by SRB assay; conditions: read-out: Activity
HCC 2998 = assay: Antiproliferative activity against human HCC2998 cells assessed as cell growth at 50 uM by SRB assay; conditions: read-out: Activity
NCI-H522 [9] = assay: Antiproliferative activity against human NCI-H522 cells assessed as cell growth at 5 uM by SRB assay; conditions: read-out: Activity
BT-549 = assay: Antiproliferative activity against human BT549 cells assessed as cell growth at 5 uM by SRB assay; conditions: read-out: Activity
[10] = Antiproliferative activity against human […] cells by SRB assay
EKVX = assay: Antiproliferative activity against human EKVX cells assessed as cell growth at 50 uM by SRB assay; conditions: read-out: Activity
A498 [11] = assay: Antiproliferative activity against human A498 cells by SRB assay
CCRF-CEM = assay: Antiproliferative activity against human CCRF-CEM cells by SRB assay
SR = assay: Antiproliferative activity against human SR cells assessed as cell growth at 0.5 uM by SRB assay; conditions: read-out: Activity
[12] = read-out: LC50 (the source's name)
[13] = read-out: pLC50 (the source's name) (converted)

SMILES: O=C(/C=C/c1ccc(O)c(O)c1)OCCc1ccc(O)c(O)c1
- growth at 0.5 µM (OVCAR-8): 78%
- growth at 5 µM (A498 [1]): 81%
- growth at 0.5 µM (ACHN): 98%
- growth at 50 µM (RXF 393): 135%
- growth at 5 µM (SK-MEL-5): 97%
- GI50 (NCI-H460): 14.8 µM
- CC50 (NCI-H460; [12]): > 50 µM
- TGI (NCI-H460; read-out: TGI): > 50 µM
- CC50 (NCI-H460; [13]): > 50.1 µM
- TGI (NCI-H460; read-out: pTGI): > 50.1 µM
- growth at 5 µM (Malme-3M): 98%
- growth at 0.5 µM (OVCAR-3): 104%
- growth at 5 µM (K562): 95%
- growth at 5000 µM (MOLT-4): 4%
- growth at 0.5 µM (UO-31): 98%
- growth at 50 µM (HT-29): 98%
- GI50 (MCF7; read-out: GI50): 3.86 µM
- CC50 (MCF7; [12]): > 50 µM
- TGI (MCF7; read-out: TGI): > 50 µM
- GI50 (MCF7; read-out: pGI50 (converted)): 3.89 µM
- CC50 (MCF7; [13]): > 50.1 µM
- TGI (MCF7; read-out: pTGI): > 50.1 µM
- growth at 0.5 µM (SNB-75): 81%
- growth at 0.5 µM (NCI-H522 [2]): 74%
- GI50 (U-251; read-out: GI50): 8.86 µM
- CC50 (U-251; [12]): > 50 µM
- TGI (U-251; read-out: TGI): > 50 µM
- GI50 (U-251; read-out: pGI50 (converted)): 8.71 µM
- CC50 (U-251; [13]): > 50.1 µM
- TGI (U-251; read-out: pTGI): > 50.1 µM
- growth at 50 µM (MDA-MB-435): 89%
- GI50 (SK-OV-3; read-out: GI50): 13.7 µM
- CC50 (SK-OV-3; [12]): > 50 µM
- TGI (SK-OV-3; read-out: TGI): > 50 µM
- GI50 (SK-OV-3; read-out: pGI50 (converted)): 13.2 µM
- CC50 (SK-OV-3; [13]): > 50.1 µM
- TGI (SK-OV-3; read-out: pTGI): > 50.1 µM
- growth [3]: 9%
- growth at 0.5 µM (NCI/ADR-RES): 97%
- growth at 0.5 µM (HCT-15): 80%
- growth at 0.5 µM (TK-10 [4]): 92%
- GI50 (SK-MEL-28 [5]; read-out: GI50): 6.51 µM
- CC50 (SK-MEL-28 [5]; [12]): > 50 µM
- TGI (SK-MEL-28 [5]; read-out: TGI): > 50 µM
- GI50 (SK-MEL-28 [5]; read-out: pGI50 (converted)): 6.46 µM
- CC50 (SK-MEL-28 [5]; [13]): > 50.1 µM
- TGI (SK-MEL-28 [5]; read-out: pTGI): > 50.1 µM
- growth at 5 µM (SK-MEL-28 [6]): 89%
- growth at 500 µM (T47D): 71%
- growth at 500 µM (OVCAR-4): 58%
- growth at 500 µM (UACC-257): 83%
- growth at 5000 µM (TK-10 [7]): 40%
- EC50 [8]: 4.7 µg/mL (≈ 14.9 µM)
- growth at 5 µM (SN12C): 80%
- growth at 50 µM (HCC 2998): 98%
- growth at 5 µM (NCI-H522 [9]): 89%
- growth at 5 µM (BT-549): 100%
- GI50 ([10]; read-out: GI50): 0.63 µM
- CC50 [10, 12]: > 50 µM
- TGI ([10]; read-out: TGI): 8.48 µM
- GI50 ([10]; read-out: pGI50 (converted)): 0.631 µM
- CC50 [10, 13]: > 50.1 µM
- TGI ([10]; read-out: pTGI (converted)): 8.51 µM
- growth at 50 µM (EKVX): 88%
- GI50 (A498 [11]; read-out: GI50): 8.05 µM
- CC50 (A498 [11]; [12]): > 50 µM
- TGI (A498 [11]; read-out: TGI): 36.1 µM
- GI50 (A498 [11]; read-out: pGI50 (converted)): 8.13 µM
- CC50 (A498 [11]; [13]): > 50.1 µM
- TGI (A498 [11]; read-out: pTGI (converted)): 36.3 µM
- GI50 (CCRF-CEM): 0.75 µM
- CC50 (CCRF-CEM; [12]): > 50 µM
- TGI (CCRF-CEM; read-out: TGI): 5.33 µM
- CC50 (CCRF-CEM; [13]): > 50.1 µM
- TGI (CCRF-CEM; read-out: pTGI (converted)): 5.37 µM
- growth at 0.5 µM (SR): 92%
